23 compounds from ChEMBL document CHEMBL5329223, “Newly synthesized 6-substituted piperazine/phenyl-9-cyclopentyl containing purine nucleobase analogs act as potent anticancer agents and induce apoptosis via inhibiting Src in hepatocellular carcinoma cells” (RSC Med Chem, 2023) can be followed below.

Active and inactive are the calls of the source. No cut-off for these calls is given here.

What all share (assay type): functional, cell-based
One assay has as its system HCT-116. Kind of assay: Cytotoxicity against human HCT-116 cells assessed as cell growth inhibition incubated for 72 hrs by SRB assay. The conditions noted are these: for IC50: HCT-116, 72 h. An outline of the steps: (§1)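 Cells seeded at 1000–3000 per well, treated after 24 h with 2.5–40 μM (40, 20, 10, 5, 2.5 μM) for 72 h, in duplicate or triplicate; DMSO negative control. Fixed with 10% TCA 1 h at 4 °C, stained with 0.4% SRB in 1% acetic acid, dye solubilized in 10 mM TBS, A515 read; OD normalized to DMSO control, IC50 from growth-inhibition curves.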

Another assay concerns SNU-475. Kind of assay: Cytotoxicity against human SNU-475 cells assessed as cell growth inhibition incubated for 72 hrs by SRB assay. The following applies: SNU-475, 72 h. The method, boiled down: as §1
Assay [1] is described as follows: Cytotoxicity against human FOCUS cells assessed as cell growth inhibition incubated for 72 hrs by SRB assay. An outline of the steps:
as §1

In another assay the test system is MCF7. Kind of assay: Cytotoxicity against human MCF7 cells assessed as cell growth inhibition incubated for 72 hrs by SRB assay. The conditions noted are these: for IC50: MCF7, 72 h. An outline of the steps: as §1
A further assay concerns SNU-387. In words: Cytotoxicity against human SNU-387 cells assessed as cell growth inhibition incubated for 72 hrs by SRB assay. The conditions noted are these: SNU-387, 72 h. An outline of the steps: as §1
A further assay concerns SNU-182. Kind of assay: Cytotoxicity against human SNU-182 cells assessed as cell growth inhibition incubated for 72 hrs by SRB assay. The conditions noted are these: for IC50: SNU-182, 72 h. The method, boiled down: as §1
Another assay concerns Hep 3B2. Kind of assay: Cytotoxicity against human Hep3B cells assessed as cell growth inhibition incubated for 72 hrs by SRB assay. An outline of the steps:
as §1

For the next assay, the system named is SNU-398. Kind of assay: Cytotoxicity against human SNU-398 cells assessed as cell growth inhibition incubated for 72 hrs by SRB assay. The following applies: SNU-398, 72 h. An outline of the steps:
as §1

The subject of a further assay is SNU-449. Kind of assay: Cytotoxicity against human SNU-449 cells assessed as cell growth inhibition incubated for 72 hrs by SRB assay. The conditions noted are these: SNU-449, 72 h. The method, boiled down: as §1
For the next assay, the system named is HepG2. Kind of assay: Cytotoxicity against human HepG2 cells assessed as cell growth inhibition incubated for 72 hrs by SRB assay. The following applies: HepG2, 72 h. The method, boiled down:
as §1

In another assay the test system is PLC. Kind of assay: Cytotoxicity against human PLC cells assessed as cell growth inhibition incubated for 72 hrs by SRB assay. An outline of the steps: as §1
Assay [2] has as its system Huh-7. Kind of assay: Cytotoxicity against human Huh-7 cells assessed as cell growth inhibition incubated for 72 hrs by SRB assay. The conditions noted are these: for IC50: Huh-7, 72 h. The method, boiled down: as §1
For a further assay, the system named is SNU-423. In words: Cytotoxicity against human SNU-423 cells assessed as cell growth inhibition incubated for 72 hrs by SRB assay. The conditions noted are these: SNU-423, 72 h. An outline of the steps:
as §1

In assay [3] the test system is Mahlavu. In words: Cytotoxicity against human Mahlavu cells assessed as cell growth inhibition incubated for 72 hrs by SRB assay. The method, boiled down: as §1
The subject of assay [4] is Mahlavu. In words: Upregulation of intracellular ATP level in human Mahlavu cells at 5 uM incubated for 72 hrs by Kinase Glo assay. An outline of the steps:
(§2)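 Huh7 and Mahlavu cells grown 24 h, then treated with 5 μM for 72 h. Lysates protein-normalized by Bradford; ATP read by Kinase-Glo Plus luminescence per kit protocol. Staurosporine positive control, DMSO negative control.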

Assay [5] concerns Huh-7. Kind of assay: Upregulation of intracellular ATP level in human Huh-7 cells at 5 uM incubated for 72 hrs by Kinase Glo assay. An outline of the steps: as §2

`O=S(=O)(c1ccc(F)cc1)N1CCN(c2ncnc3c2ncn3C2CCCC2)CC1`: the IC50 with HCT-116 is 12 µM; in the assay with SNU-475 it was 21.6 µM; in assay [1] it was 12.6 µM; in the assay on MCF7, 5.2 µM; in the assay with SNU-387 it was 11.1 µM; in the assay on SNU-182 it was 47.9 µM. Further, the IC50 was 6.1 µM in the assay with Hep 3B2; 8 µM with SNU-398; 16.3 µM in the assay with SNU-449; 4.8 µM in the assay with HepG2; 15.4 µM in the assay on PLC; 9 µM in the assay on Huh-7 [2]. Further, the figures for the IC50 in the assay with SNU-423 and in the assay on Mahlavu [3] were 9.5 µM and 11.4 µM, respectively.

With `COc1ccc(S(=O)(=O)N2CCN(c3ncnc4c3ncn4C3CCCC3)CC2)cc1`, the half-maximal inhibitory concentration (IC50) in the assay on HCT-116 was 10.4 µM; with SNU-475 it was 57.5 µM; in [1] it was 10.1 µM; with MCF7, 8.6 µM; with SNU-387, 15.8 µM; in the assay on Hep 3B2 it was 71.8 µM. Also, the IC50 came out at 6.9 µM in the assay with SNU-398; 20 µM in the assay with SNU-449; 2.7 µM in the assay with HepG2; 84.6 µM in the assay with PLC; 7.1 µM in the assay with Huh-7 [2]; 6.8 µM in the assay on SNU-423. Further, in the assay on Mahlavu [3], the IC50 stood at 9 µM. The “growth inhibition (GI)” value in the assay with SNU-182 was “inactive”.

On to `Cc1ccc(-c2ncnc3c2ncn3C2CCCC2)cc1`, for which the IC50 in the assay on HCT-116 is 22.4 µM; with MCF7 it was 17.7 µM; in the assay on Huh-7 [2], 23.8 µM.

`CC(C)(C)c1ccc(-c2ncnc3c2ncn3C2CCCC2)cc1`: the IC50 was 6.6 µM with HCT-116; 12.3 µM in the assay with SNU-475; 2 µM in [1]; 12.6 µM in the assay on MCF7; 2 µM in the assay on SNU-387; 12.2 µM in the assay with SNU-182. In addition, the IC50 in the assay with Hep 3B2 was 6.7 µM; with SNU-398, 1.8 µM; in the assay on SNU-449, 6.9 µM; in the assay on HepG2, 2.7 µM; in the assay with PLC it was 3.4 µM; with Huh-7 [2], 6.3 µM. Also, the IC50 in the assay on SNU-423 and in the assay with Mahlavu [3] was 4 µM in each case.

With `OC[C@H]1O[C@@H](n2cnc3c2N=CNC[C@H]3O)C[C@@H]1O`, the “growth inhibition (GI)” value in the assay with HCT-116, in the assay on MCF7 and with Huh-7 [2] was “inactive” in each case.

In the case of `Cc1ccc(S(=O)(=O)N2CCN(c3ncnc4c3ncn4C3CCCC3)CC2)cc1`, the IC50 in the assay on HCT-116 is 197 µM; in the assay on MCF7 it was 171 µM; in the assay with Huh-7 [2], 49 µM.

Regarding `COc1ccc(-c2ncnc3c2ncn3C2CCCC2)cc1`, the IC50 in the assay with HCT-116 was 39 µM; in the assay on MCF7 it was 19.5 µM; in the assay on Huh-7 [2], 10.6 µM.

With `c1ccc(-c2ncnc3c2ncn3C2CCCC2)cc1`, the IC50 with HCT-116 was found to be 13.9 µM; in the assay on MCF7 it was 15.7 µM; in the assay on Huh-7 [2], 12.8 µM.

As for `FC(F)(F)c1ccc(-c2ncnc3c2ncn3C2CCCC2)cc1`, the IC50 in the assay on HCT-116 was determined as 6 µM; with MCF7, 20.3 µM; in the assay on Huh-7 [2], 29.8 µM.

As to `CC(C)c1ccc(S(=O)(=O)N2CCN(c3ncnc4c3ncn4C3CCCC3)CC2)cc1`, the IC50 is 11.5 µM in the assay on HCT-116, 17.2 µM with MCF7 and 14.7 µM in the assay on Huh-7 [2].

Turning to `O=S(=O)(c1ccc(Cl)cc1)N1CCN(c2ncnc3c2ncn3C2CCCC2)CC1`, the figures for the IC50 with HCT-116, in the assay on MCF7 and in the assay on Huh-7 [2] were 44.8 µM, 10.5 µM and 34.4 µM, respectively.

In the case of `O=S(=O)(c1ccccc1)N1CCN(c2ncnc3c2ncn3C2CCCC2)CC1`, the IC50 with HCT-116 is 12 µM; with MCF7 it was 11.2 µM; in the assay with Huh-7 [2], 13.1 µM.

On to `O=S(=O)(c1ccc(Br)cc1)N1CCN(c2ncnc3c2ncn3C2CCCC2)CC1`, for which the IC50 is 8.4 µM with HCT-116; 9 µM in the assay on SNU-475; 15.9 µM in [1]; 6.5 µM with MCF7; 15.9 µM in the assay with SNU-387; 60.6 µM with SNU-182. Moreover, the IC50 in the assay on Hep 3B2 was 4.3 µM; in the assay with SNU-398 it was 4 µM; in the assay on SNU-449 it was 8.5 µM; with HepG2 it was 6.3 µM; with PLC, 9.2 µM; with Huh-7 [2] it was 8 µM. Moreover, the IC50 in the assay with SNU-423 worked out at 10.5 µM; in the assay with Mahlavu [3], 20.5 µM.

Regarding `O=S(=O)(c1ccc(C(F)(F)F)cc1)N1CCN(c2ncnc3c2ncn3C2CCCC2)CC1`, the IC50 was determined as 32.4 µM in the assay on HCT-116, 12.7 µM in the assay with MCF7 and 12.3 µM with Huh-7 [2].

In the case of `CN[C@@H]1C[C@H]2O[C@@](C)([C@@H]1OC)n1c3ccccc3c3c4c(c5c6ccccc6n2c5c31)C(=O)NC4`, the result in the assay with Mahlavu [4] and with Huh-7 [5] was inactive.

`Cc1ccc(N2CCN(c3ncnc4c3ncn4C3CCCC3)CC2)cc1`: the IC50 came out at 1.9 µM with HCT-116; 17.7 µM with SNU-475; 5 µM in assay [1]; 6.4 µM in the assay with MCF7; 88 µM in the assay with SNU-387; 61 µM with SNU-182. The IC50 with Hep 3B2 is 3.1 µM; in the assay on SNU-398, 1.9 µM; with SNU-449, 17 µM; in the assay on HepG2, 0.9 µM; in the assay on PLC, 20.7 µM; in the assay on Huh-7 [2], 1.4 µM. The IC50 turned out to be 17.5 µM in the assay on SNU-423 and 4.2 µM with Mahlavu [3].

On to `Fc1ccc(-c2ncnc3c2ncn3C2CCCC2)cc1`, for which the IC50 in the assay on HCT-116 worked out at 6.1 µM; with MCF7, 15.6 µM; with Huh-7 [2], 6.7 µM.

Turning to `Nc1nc(Cl)nc2c1ncn2[C@H]1C[C@H](O)[C@@H](CO)O1` [CLADRIBINE], the IC50 with HCT-116 was less than 0.1 µM; in the assay with SNU-475, 2.5 µM; in assay [1] it was less than 0.1 µM; in the assay on SNU-387 it was 7.1 µM; with SNU-182 it was 23.3 µM; in the assay on Hep 3B2, 0.1 µM. In addition, the IC50 in the assay on SNU-398 was less than 0.1 µM; with SNU-449, 37.3 µM; in the assay on HepG2, 0.4 µM; with PLC, 9.1 µM; in the assay with Huh-7 [2], 0.6 µM; in the assay on SNU-423, 6.7 µM. In the assay with Mahlavu [3], the IC50 was less than 0.1 µM.

`FC(F)(F)Oc1ccc(-c2ncnc3c2ncn3C2CCCC2)cc1`: the IC50 with HCT-116 turned out to be 26.3 µM; in the assay with MCF7, 24 µM; in the assay with Huh-7 [2], 15.1 µM.

Take `Brc1ccc(-c2ncnc3c2ncn3C2CCCC2)cc1`: in the assay with HCT-116, the inhibition result is “inactive”. Besides, the IC50 in the assay with MCF7 was 56.1 µM; in the assay with Huh-7 [2], 16 µM.

As to `Nc1nc(F)nc2c1ncn2[C@@H]1O[C@H](CO)[C@@H](O)[C@@H]1O` [FLUDARABINE], the IC50 came out at 8.3 µM in the assay with HCT-116; 41.5 µM in the assay on SNU-475; 13.7 µM in assay [1]; 33.8 µM in the assay with SNU-387; 37.2 µM in the assay with SNU-182; 27.8 µM with Hep 3B2. For the same compound, the IC50 in the assay on SNU-398 turned out to be 0.2 µM; in the assay with SNU-449, 25.1 µM; in the assay with HepG2, 17 µM; in the assay with PLC, 41.7 µM; in the assay with Huh-7 [2], 24.4 µM; in the assay with SNU-423 it was 32.6 µM. Also, the IC50 in the assay on Mahlavu [3] came out at 14.2 µM.

As for `Clc1ccc(-c2ncnc3c2ncn3C2CCCC2)cc1`, the “growth inhibition (GI)” value in the assay with HCT-116 and in the assay with MCF7 was “inactive” each time. The IC50 with Huh-7 [2] was found to be 15.6 µM.

On to `Clc1ccc(N2CCN(c3ncnc4c3ncn4C3CCCC3)CC2)cc1Cl`, for which the IC50 with HCT-116 was found to be 0.04 µM; in the assay on SNU-475 it was 2.5 µM; in [1] it was 0.5 µM; in the assay with MCF7, 0.16 µM; with SNU-387 it was 20 µM; in the assay on SNU-182 it was 65 µM. In addition, the IC50 in the assay with Hep 3B2 was 0.03 µM; in the assay with SNU-398 it was 0.2 µM; with SNU-449, less than 0.1 µM; in the assay on HepG2, 0.02 µM; in the assay on PLC, 7 µM; in the assay on Huh-7 [2], 0.04 µM. The IC50 was determined as 9.9 µM in the assay on SNU-423 and 0.1 µM in the assay with Mahlavu [3].
